An excerpt weighted towards active compounds, which were near 0.72% of everything screened.
mIAP inh: blocks mouse intestinal alkaline phosphatase; purified mouse IAP, CDP-Star luminescence, 30 min; inhibition, % at 10 µM; 330,000 compounds, 0.2% hits;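 active = inhibition of at least 40% at 10 µM in the primary screen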;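 note: plate controls were DMSO with enzyme for no effect and no enzyme wells for full effect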
hIAP act: increases human intestinal alkaline phosphatase activity. 330,000 compounds, 0.16% hits. activation factor at 10 µM. purified human IAP, CDP-Star luminescence, 30 min; stronger effect = higher value; 1 = vehicle-only enzyme, 0 = enzyme-free background;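 active = activation factor of the enzyme at least 2-fold when tested at 20 µM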
Target sequence (P09923 whole entry, looked up): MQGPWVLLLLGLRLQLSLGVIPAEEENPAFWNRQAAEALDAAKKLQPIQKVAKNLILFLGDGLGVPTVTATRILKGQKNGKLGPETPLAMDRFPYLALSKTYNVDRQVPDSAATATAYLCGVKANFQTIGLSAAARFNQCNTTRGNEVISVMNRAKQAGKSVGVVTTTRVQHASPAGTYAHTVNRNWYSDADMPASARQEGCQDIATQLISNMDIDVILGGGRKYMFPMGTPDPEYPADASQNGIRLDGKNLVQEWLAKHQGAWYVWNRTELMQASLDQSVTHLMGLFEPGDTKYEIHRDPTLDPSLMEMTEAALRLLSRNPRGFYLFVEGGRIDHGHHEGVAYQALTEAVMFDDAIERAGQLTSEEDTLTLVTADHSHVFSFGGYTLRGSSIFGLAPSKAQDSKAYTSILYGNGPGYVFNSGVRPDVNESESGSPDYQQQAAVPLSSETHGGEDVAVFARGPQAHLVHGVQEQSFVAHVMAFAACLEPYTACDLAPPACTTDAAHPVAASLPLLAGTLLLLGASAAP
hIAP inh: human IAP inhibition; inhibition, % at 10 µM; AID 2544; 330,000 compounds, 0.12% hits; purified IAP, CDP-Star luminescence, 30 min; P09923;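 active = inhibition reaching a set limit with compound at 10 µM in the primary screen, cut at about 35% in these data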;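 note: plate controls were DMSO wells with enzyme for no effect and no-enzyme buffer wells for full effect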
bIAP inhibitor: intestinal alkaline phosphatase (bovine) inhibition; purified bovine IAP, CDP-star luminescence, 30 min; inhibition, % at 20 µM; 190,000 tested, under 10 active;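 active = over 50% inhibition of intestinal alkaline phosphatase at 20 µM in the single-dose screen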
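Assay system – bovine IAP enzyme · Quantity – bovine IAP at 1/65,000,000 final dilution · Detection – CDP-star luminescence signal · Times – 30 min reaction at room temperature · Also added – CDP-star substrate at 30 µM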
mIAP activ: mouse IAP activation | 330,000 compounds, 0.24% hits | muIAP, CDP-Star luminescence, 30 min; stronger effect = higher value; 1 = vehicle-only enzyme signal, 0 = enzyme-free wells | activation factor at 10 µM;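 active = activation factor of at least 2 at 20 µM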
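also added = chemiluminescent substrate CDP-Star | test system = mouse IAP enzyme | signal = chemiluminescence readout | compound = DMSO-dissolved test compounds | incubation = 30 min at room temperature | benchmarks = DMSO wells, no-enzyme wells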
bIAP act: intestinal alkaline phosphatase (bovine) activation | purified bovine IAP, CDP-star luminescence, 30 min; stronger effect = higher value; fold of DMSO-control signal, blank-subtracted | activation factor at 20 µM | 200,000 compounds, 0.17% hits | AID 1016;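 active = activation factor of 2 or more at 20 µM, a signal rise over negative controls twice the positive control's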
hIAP act confirm: human IAP activation confirmation; activation (%Activity, negative = activation), % at 8.3 µM; 880 compounds, 10% hits; purified IAP, CDP-Star luminescence, 30 min; stronger effect = lower value; shares compounds with hIAP act;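 active = at least twofold enzyme activation in any of six single-dose repeats, which the averaged readout prints as negative percent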
* marks the source's active call; other numbers are inactive results; / = no result shown.

SMILES	mIAP inh	hIAP act	hIAP inh	bIAP inhibitor	mIAP activ	bIAP act	hIAP act confirm
Cc1cccc(NC(=O)[C@H](Cc2ccccc2)NC(=O)OCc2ccccc2)c1	-57.0	0.954	4.6	-0.2	1.57	1	/
COc1ccc(NC(=O)C(C)N2c3cccc4cccc(c34)S2(=O)=O)cc1OC (stereo unspecified)	1.9	0.973	2.7	0.5	0.981	1	/
CCN(Cc1ccncc1)C(=O)CCc1nnc(CCc2ccc(OC)cc2)o1	-0.7	0.957	4.3	-10.5	1.01	1.1	/
CCOC1=C/C(=C/c2c(N)n3nc(S(=O)(=O)CC)sc3nc2=O)C=CC1=O	38.8	0.632	36.8*	20.0	0.612	0.8	26.6
COc1ccc(CCNC(=O)c2ccc(CNc3c(N4CCOCC4)c(=O)c3=O)cc2)cc1OC	4.0	0.932	6.8	1.2	0.96	1	/
CCCNS(=O)(=O)c1ccc(CCC(=O)NCc2ccco2)cc1	1.0	2.41*	-141.3	6.7	0.99	0.9	11.0
Cc1ccc(C)c(NCC(=O)NNC(=S)Nc2ccccc2)c1	15.8	2.03*	-103.0	-16.0	0.842	1.2	-38.7
O=C(NNC(=O)c1nn(-c2ccc(F)cc2)ccc1=O)c1ccc(Cl)cc1	20.0	0.871	12.9	/	0.8	/	/
Cc1ccc(-c2[nH]ncc2C(=O)c2ccc(Br)cc2)c(O)c1	0.7	2.05*	-104.8	/	0.993	/	0.5
Cc1cc(=O)oc(C)c1C(=O)NNC(=O)C1(C)CC1Br (stereo unspecified)	-7.8	1.08	-8.0	/	1.08	/	/
COc1ccc(C(CC(=O)Nc2ccccc2OC)n2cccc2)cc1 (stereo unspecified)	0.0	1.05	-4.7	10.7	1	0.9	/
O=C(CNC(=S)N(CCCN1CCOCC1)Cc1cccs1)NCc1ccccc1Cl	-0.7	2.1*	-109.5	/	1.01	/	14.5
Cc1cc(NC(=O)CSc2nnc(-c3ccc([N+](=O)[O-])cc3)o2)no1	-3.4	0.649	35.1*	/	1.03	/	-61.0
CC1CN(C(=O)COC(=O)[C@@H](NC(=O)c2ccccc2Cl)C(C)C)CC(C)O1 (stereo partly specified)	-3.3	1.03	-2.7	/	1.03	/	/
O=C(/C=C/c1ccco1)NC(=S)Nc1ccccc1N1CCCC1	11.2	1.02	-2.2	3.1	0.888	1	/
CCOC(=O)c1cnc(SCC(=O)c2ccccc2)nc1N	3.9	0.647	35.3*	9.9	0.961	0.9	-436.4*
COc1cccc(SCc2noc(C(=O)NCCCN3CCOCC3)c2C(=O)NCCCN2CCOCC2)c1	2.3	1.15	-15.1	/	0.977	/	/
C#CCOCCOCCOCCNc1nc(N2CCN(C(=O)[C@H]([C@@H](C)CC)n3cc(CCCN=C(N)N)nn3)CC2)nc(N2CCN(C(=O)[C@H]([C@@H](C)CC)n3cc(CCCN=C(N)N)nn3)CC2)n1	-7.8	0.752	24.8	32.3	1.08	0.7	/
CN(CC(=O)Nc1ccccc1Br)C(=O)CNC(=O)c1ccc(Oc2ccccc2)cc1	5.1	0.649	35.1*	/	0.949	/	-1.9
COc1ccc(CC2CC(=O)N(c3ccc(C)cc3)C2=O)cc1 (stereo unspecified)	-1.9	2.06*	-106.2	/	1.02	/	23.2
C=CCOc1ccc(C2/C(=C(\O)c3ccc4c(c3)CC(C)O4)C(=O)C(=O)N2CCN2CCOCC2)cc1OCC (stereo unspecified)	5.5	0.818	18.2	/	0.945	/	/
COc1cccc(C(=O)OCCNC(=O)c2cccnc2)c1	-16.9	0.948	5.2	/	1.17	/	/
Cc1nc2c3ccccc3nc(NNC(=O)CCC(=O)N3CCCC(C)C3)n2n1 (stereo unspecified)	13.7	2.54*	-154.0	/	0.863	/	-41.6*
NC(=O)c1ccc(NC(=O)C2CCCC2)cc1	-7.5	2.58*	-158.0	/	1.07	/	-40.2*
COc1ccc(C=C2C(=O)c3ccccc3C2=O)cc1O	23.4	0.553	44.7*	/	0.766	0.3	56.2
SMILES	mIAP inh	hIAP act	hIAP inh	bIAP inhibitor	mIAP activ	bIAP act	hIAP act confirm
COc1ccc2c(c1)c(=O)cc(C)n2CC(=O)NCc1ccco1	-1.0	1.09	-8.6	-429.9	1.01	5.3*	/
CCN(CC)C(=O)COc1ccc(S(=O)(=O)N2CCOCC2)cc1	-6.8	2.45*	-144.8	7.8	1.07	0.9	-25.6
COc1ccc(N(C(=O)c2ccn[nH]2)C(C(=O)NC2CCCC2)c2ccc(F)cc2)cc1 (stereo unspecified)	-51.4	2.48*	-147.7	/	1.51	/	2.6
Cc1ccn2cc(-c3ccc(O)c(O)c3)nc2c1	39.7	0.603	39.7*	/	0.603	/	-69.2
O=C(NC(=S)NNC(=O)c1ccco1)c1ccccc1	26.6	2.03*	-102.7	/	0.734	/	21.1
O=C(O)c1cccc(CSc2n[nH]c(-c3ccc(Cl)cc3Cl)n2)c1	-1.6	0.598	40.2*	22.6	1.02	0.8	-18.2
Cc1cc(C)n(C(=O)c2cc(F)c(F)cc2C)n1	8.1	0.952	4.8	4.8	0.919	1	/
C=CCOc1ccc(C2C(C#N)=C(N)N(N(C)C)C3=C2C(=O)CCC3)cc1 (stereo unspecified)	-0.5	0.87	13.0	/	1	/	/
CCCCCCc1c(C)nc(-n2[nH]c(C)c(CCO)c2=O)[nH]c1=O	15.6	2.28*	-127.8	-18.6	0.844	1.2	-56.4
COc1ccc(Br)cc1/C=N/N1C(=O)CSC1=S	19.1	1.08	-7.6	/	0.809	/	/
O=C(COC(=O)C1CC1)NCc1ccccc1	4.0	1.04	-4.3	/	0.96	/	/
COc1ccc(N2CCN(CCNC(=O)CCC(=O)NNc3nc4ccccc4c4nc(C)nn34)CC2)cc1	10.3	2.45*	-145.4	/	0.897	/	-24.0
CCN1/C(=C/c2ccc3cc(C)ccc3[n+]2CC)Sc2ccc3sccc3c21	43.4*	0.648	35.2*	/	0.566	/	0.5
O=C1CC(c2ccccc2)n2nc(NC(=O)c3ccccn3)nc2N1 (stereo unspecified)	-4.9	2.37*	-136.7	-68.1	1.05	1.7	9.4
COC(CNC(=O)CNC(=S)N(CCCN1CCOCC1)Cc1cccs1)OC	-18.2	1.28	-28.2	7.8	1.18	0.9	/
CC(=O)N1c2ccc(S(=O)(=O)N3CCC(C(=O)Nc4cccc(Cl)c4)CC3)cc2CC1C (stereo unspecified)	-97.7	2*	-100.2	/	1.98	/	-63.6
CC(=O)N[C@@H](C)C(=O)N1CCN(S(=O)(=O)c2ccc(Cl)cc2)CC1	4.8	2.77*	-177.4	-3.7	0.952	1	-37.9
N#CCN1C(=S)N=C(Nc2cccc(Cl)c2)C12CCCCC2	-12.8	2.06*	-105.7	-2.4	1.13	1	-55.5*
Cc1cc(OCC(=O)Nc2ccc(F)c(F)c2)nc(C(C)C)n1	-9.6	1.01	-0.8	33.5	1.1	0.7	/
Cc1ccc(N/C=C/C(=O)c2ccco2)c(O)c1	14.6	2.16*	-116.3	/	0.854	/	-35.2
Cc1ccc2c(c1)sc(-c1ccc(N(C)C)cc1)[n+]2C	-0.9	0.878	12.2	/	1.01	/	/
CC(=O)c1ccc(N2CCN(C(=O)CCCc3nc4ccccc4s3)CC2)cc1	-6.0	1.07	-7.5	4.3	1.06	1	/
C[C@H](CO)N1C[C@H](C)[C@@H](CN(C)C(=O)Nc2ccccc2)Oc2ccc(NC(=O)Nc3ccc(C(F)(F)F)cc3)cc2C1=O	-90.5	0.902	9.8	/	1.91	/	/
COc1ccc(C[C@H]2CN3C(=NC[C@@H]3Cc3ccccc3)N2C[C@H](C)NC(=O)CCC2CCCCC2)cc1	7.1	0.927	7.3	/	0.929	/	/
CC(C)(C)c1ccc(/C=N/N2C(=O)CSC2=S)cc1	20.3	1.2	-20.3	/	0.797	/	/

Compound activity as filed in PubChem.
